High-throughput results deposited in PubChem BioAssay by Sanford-Burnham Center for Chemical Genomics.
C8 TRAIL sens: caspase-8 TRAIL sensitization; NB7+C8 cells + TRAIL, ATPlite viability luminescence; inhibition (viability loss, TRAIL sensitization), % at 10 µM; 360,000 tested, 1% active;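 active = compounds causing at least 50% loss of cell viability in the single-dose screen, relative to plate controls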
PPC-1+TRAIL kill: kills PPC-1 cancer cells in the presence of TRAIL | PPC-1 cells + TRAIL, ATPLite viability luminescence | cell killing (% activity), % at 4 µM or 5 µM | 220,000 tested, 0.41% active;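 active = cell killing above 50% in the first pass at 4 µM, then a duplicate retest at 5 µM averaging 50% or more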;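 note: plate controls were cells with TRAIL plus DMSO for no effect and medium-only wells lacking cells for full effect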
FLuc stim CS: firefly luciferase counter-screen for stimulation assays | activation factor at 10 µM | ATPlite luciferase biochemical, luminescence, 10 min; 0 = ATP-free wells, 1 = DMSO control | P08659 | 200,000 tested, under 10 active;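 active = luciferase activation factor, scaled between plate controls, of at least 2 with compound at 10 µM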
Target sequence (P08659 whole entry, looked up): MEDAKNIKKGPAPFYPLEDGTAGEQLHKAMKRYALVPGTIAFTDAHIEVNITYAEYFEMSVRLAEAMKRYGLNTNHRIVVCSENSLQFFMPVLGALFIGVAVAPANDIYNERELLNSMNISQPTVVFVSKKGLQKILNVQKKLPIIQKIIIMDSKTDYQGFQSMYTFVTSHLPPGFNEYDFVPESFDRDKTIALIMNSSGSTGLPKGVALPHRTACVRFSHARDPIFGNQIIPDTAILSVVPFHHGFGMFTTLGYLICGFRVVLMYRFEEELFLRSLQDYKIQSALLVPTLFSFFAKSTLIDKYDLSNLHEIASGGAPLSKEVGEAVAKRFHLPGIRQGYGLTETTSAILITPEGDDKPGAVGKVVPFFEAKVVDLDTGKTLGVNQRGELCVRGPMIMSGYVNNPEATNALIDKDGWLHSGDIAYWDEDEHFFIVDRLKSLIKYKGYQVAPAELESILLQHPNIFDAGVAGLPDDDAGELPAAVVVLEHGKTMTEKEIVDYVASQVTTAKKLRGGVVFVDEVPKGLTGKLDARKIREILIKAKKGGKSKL
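Assay system: Luciferase/luciferin detection reagent, cell-free biochemical luciferase assay / Also added: ATP substrate / Schedule: 10 min at ambient temperature / Measured by: luminescence measurement of luciferase light output / Benchmarks: low control with PBS replacing ATP, high control enzyme plus ATP without compound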
FLuc inhib CS: inhibits firefly luciferase, flagging false hits in luciferase inhibition screens | ATPLite firefly luciferase biochemical luminescence, 10 min | inhibition, % at 10 µM | 200,000 tested, 1.5% active | AID 1006;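 active = inhibition above about 50% when tested at 10 µM, limit read from the data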
Active calls of the source: *; nt = no result shown. Hits are enriched below; roughly 1.6% of the tested compounds scored in any of these assays.

SMILES	C8 TRAIL sens	PPC-1+TRAIL kill	FLuc stim CS	FLuc inhib CS
COc1cccc(C=C2Cc3ccccc3C2=O)c1	-2	nt	nt	nt
CCCCc1nnc(NC(=O)CSCc2cc(=O)n3cc(C)sc3n2)s1	2	nt	nt	nt
O=C(CCl)N(O)c1ccc(C=Cc2ccccc2)cc1	51*	nt	nt	nt
CC(C)c1onc(C(=O)N2CCN(C(c3ccccc3)c3ccccc3)CC2)c1[N+](=O)[O-]	91*	-7	1	4
CC(C)(C)C(=O)COC(=O)c1cccc(NC(=O)c2ccco2)c1	11	2	1	-5
CC(C)Oc1cccc(C(=O)Nc2ccc(CN3CCOCC3)cc2)c1	9	27	0.9	7
CCOC(=O)[C@]12CCCC=C1N(Cc1ccccc1)C(=O)[C@H](CC(=O)NCC1CCCCC1)C2	-8	nt	nt	nt
CCOC(=O)c1cnc2c(N=Nc3cccc(Cl)c3)c(N)nn2c1N	nt	17	0.9	7
Cc1ccc(/C=C/C(=O)c2ccc(C)cc2)cc1	1	18	0.5	54*
O=C(c1ccc(CS(=O)c2ccc(F)cc2)o1)N1CCN(C2CCCCC2)CC1 (centres undefined)	-12	nt	nt	nt
O=C1c2ccccc2C(c2nnnn2Cc2ccccc2)N1CCc1c[nH]c2ccccc12 (centres undefined)	9	nt	nt	nt
COc1cc(/C=N/Nc2nc3ccccc3[nH]2)ccc1O	7	4	0.5	55*
Cc1cccc(/C(N)=N/OC(=O)c2ccc3c(c2)OCO3)c1	34	24	0	97*
COc1ccc(C(=O)/C=C/c2ccc(O)cc2)cc1	32	-1	0.4	55*
O=C(COC(=O)c1cccs1)c1ccccc1	-3	-6	0.3	66*
O=C(Nc1nc2cc3c(cc2s1)OCCO3)c1ccco1	88*	nt	nt	nt
CC(C)(C)C(=O)Nc1ccc(-c2nc3ccccc3c(=O)o2)cc1	59*	41	0	96*
COc1ccc(/C(N)=N/OC(=O)CC2CCCCC2)cc1OC	73*	nt	nt	nt
CC(C)(C)C(c1nc2ccccc2[nH]1)n1c(-c2ccsc2)nc2ccccc21 (centres undefined)	7	nt	nt	nt
COc1ccc(OCC(=O)Nc2cccc(OC)c2)cc1	-2	27	0.9	15
Clc1ccccc1-c1nc(-c2cccnc2)no1	34	24	0.3	74*
N/C(=N\OC(=O)/C=C/c1ccccc1)c1cccnc1	-4	48	0.2	81*
O=C(Nc1ccc(NC(=O)C2CC2)cc1)c1ccco1	55*	nt	nt	nt
CCSc1ccc(-c2cc(NC=O)c3ncc(-c4cccc(C(=O)NCCN(C)C)c4)n3c2)cc1	79*	nt	nt	nt
O=C(Nc1ccc(N2CCN(Cc3ccccc3F)CC2)cc1)c1ccccc1[N+](=O)[O-]	-9	19	1.1	-9
SMILES	C8 TRAIL sens	PPC-1+TRAIL kill	FLuc stim CS	FLuc inhib CS
Cc1cc(C(=O)CCl)c(C)n1-c1c(C)n(C)n(-c2ccccc2)c1=O	5	16	1	-2
CCC(C)C(=O)N1CCc2cc(-c3csc(N)n3)ccc21 (centres undefined)	27	10	0.3	67*
CCOC(=O)CC/C(=N\NC(N)=O)c1ccc(OC)c(Cl)c1	-12	nt	nt	nt
N#CN1C2CCC1CC(O)(c1ccccc1)C2 (centres undefined)	9	nt	nt	nt
CCOc1ccc(/C=N/NC(=O)c2ccccc2NC(=O)c2ccc(OC)cc2)cc1	76*	36	0.1	94*
COCn1c(COc2ccc3ccccc3c2)nc2ccccc21	39	24	0.4	60*
CCN1CCN(S(=O)(=O)c2ccc(Cl)c(C(=O)N(C)CCOc3ccc(Cl)cc3)c2)CC1	3	nt	nt	nt
CC1CCN(c2ccc(NC(=O)c3ccc([N+](=O)[O-])o3)cc2)CC1	94*	nt	nt	nt
Fc1ccc(-n2c(-c3ccc4ccccc4n3)n[nH]c2=S)cc1	-7	nt	1.1	-11
C[C@@H](NC(=O)c1nc[nH]c1C(=O)NCc1ccccc1)c1ccccc1	-17	nt	nt	nt
Cc1nn(-c2ccccc2)c(C)c1/C=N/Nc1nc2ccccc2[nH]1	43	29	0.2	80*
Cc1ccc(C(=O)/C=C/c2ccccc2)o1	19	19	0.3	72*
Cc1ccccc1NC(=S)Nc1cccc2cnccc12	3	23	1.1	-6
O=C(Cc1ccc(Cl)cc1)Nc1ncc([N+](=O)[O-])s1	-17	8	1.1	-5
O=C(CCS(=O)(=O)c1ccc(Br)cc1)Nc1ccccn1	-1	66*	1.1	-7
N/C(=N\OC(=O)COc1ccc(Br)cc1Cl)c1ccccn1	66*	38	0.6	39
O=[N+]([O-])c1ccc2[nH]c(O)c(N=Nc3ccc(F)cc3)c2c1	-4	nt	nt	nt
Cc1ccc(S(=O)(=O)c2nnn3c2nc(NC2CCN(Cc4ccccc4)CC2)c2ccccc23)cc1C	88*	nt	nt	nt
CC(=O)Nc1ccc(S(=O)(=O)NC(C(=O)O)C(C)O)cc1 (centres undefined)	-21	-4	nt	nt
c1ccc(-c2cn3nc4c(nc3n2)CCCC4)cc1	36	7	0.1	86*
CCC(C)(C)c1ccc(Oc2cccc(C(=O)O)c2)cc1	18	-4	nt	nt
Cc1onc(C(=O)N2CCC(Cc3ccccc3)CC2)c1[N+](=O)[O-]	92*	nt	nt	nt
COc1cccc2c1C(=O)c1c(O)c3c(c(O)c1C2=O)CC(O)(C(=O)CO)CC3OC1CC(N(C)C)C(O)C(C)O1 (centres undefined)	49	nt	nt	nt
Cc1oc(-c2cccc(Cl)c2)nc1CN1CCC(C(=O)NCCCN2CCCC2=O)CC1	4	-6	1.1	-12
Cc1nc(C)c(-c2csc(Nc3ccc(N)cc3)n2)s1	17	nt	nt	nt
SMILES	C8 TRAIL sens	PPC-1+TRAIL kill	FLuc stim CS	FLuc inhib CS
COc1ccc(-c2cn(-c3ccccc3)c3[n+]2CCS3)cc1	22	9	1	1
O=C(NC1CC1)C1CCN(S(=O)(=O)c2ccc(Cl)c([N+](=O)[O-])c2)CC1	64*	nt	nt	nt
N/C(=N\OC(=O)c1cccc2ccccc12)c1cccc([N+](=O)[O-])c1	15	2	1	2
CC(=O)c1ccc(Nc2ccc(-c3ccccc3F)nn2)cc1	48	18	0.4	58*
CC(/C=N\NC(=O)c1cc(C)oc1C)=C\c1ccccc1	49	43	0.2	76*
C(=N\Nc1nn2cnnc2c2ccccc12)/c1ccco1	-1	35	0.9	12
CO[C@@H]1CN(C)C(=O)c2ccc(NS(=O)(=O)c3c(C)noc3C)cc2OC[C@@H](C)NC[C@@H]1C	-14	nt	nt	nt
COC(=O)N/N=C/c1cc(C)n(-c2ccccc2)c1C	9	9	0.5	52*
O=C(CCl)N(CCCNC(=O)C(F)(F)F)c1ccc([N+](=O)[O-])cc1	95*	21	nt	nt
O=C1c2ccc(Cl)cc2S(=O)(=O)c2cccc(C(=O)N3CCC(Cc4ccccc4)CC3)c21	93*	nt	nt	nt
Cc1cc(C(=O)COC(=O)C(C)NC(N)=O)c(C)n1Cc1ccco1 (centres undefined)	-2	5	0.3	67*
O=C(Nc1nnc(-c2ccccc2Cl)o1)c1ccco1	45	30	0.3	66*
CCN(CC(=O)Nc1c(F)cccc1F)C(=O)c1cccnc1Sc1ccccc1	-14	nt	nt	nt
O=C(Nc1ccccc1Br)c1cccc2ccccc12	5	nt	nt	nt
COc1cccc(C(=O)NCc2ccco2)c1	-6	nt	nt	nt
